# Experimental data of several laboratories.
# Compare with care: the assays were run in different laboratories.
# Target: Ephrin type-A receptor 8 (EPHA8, Homo sapiens, UniProt P29322)
# Residues used in one study (P29322 28-1005): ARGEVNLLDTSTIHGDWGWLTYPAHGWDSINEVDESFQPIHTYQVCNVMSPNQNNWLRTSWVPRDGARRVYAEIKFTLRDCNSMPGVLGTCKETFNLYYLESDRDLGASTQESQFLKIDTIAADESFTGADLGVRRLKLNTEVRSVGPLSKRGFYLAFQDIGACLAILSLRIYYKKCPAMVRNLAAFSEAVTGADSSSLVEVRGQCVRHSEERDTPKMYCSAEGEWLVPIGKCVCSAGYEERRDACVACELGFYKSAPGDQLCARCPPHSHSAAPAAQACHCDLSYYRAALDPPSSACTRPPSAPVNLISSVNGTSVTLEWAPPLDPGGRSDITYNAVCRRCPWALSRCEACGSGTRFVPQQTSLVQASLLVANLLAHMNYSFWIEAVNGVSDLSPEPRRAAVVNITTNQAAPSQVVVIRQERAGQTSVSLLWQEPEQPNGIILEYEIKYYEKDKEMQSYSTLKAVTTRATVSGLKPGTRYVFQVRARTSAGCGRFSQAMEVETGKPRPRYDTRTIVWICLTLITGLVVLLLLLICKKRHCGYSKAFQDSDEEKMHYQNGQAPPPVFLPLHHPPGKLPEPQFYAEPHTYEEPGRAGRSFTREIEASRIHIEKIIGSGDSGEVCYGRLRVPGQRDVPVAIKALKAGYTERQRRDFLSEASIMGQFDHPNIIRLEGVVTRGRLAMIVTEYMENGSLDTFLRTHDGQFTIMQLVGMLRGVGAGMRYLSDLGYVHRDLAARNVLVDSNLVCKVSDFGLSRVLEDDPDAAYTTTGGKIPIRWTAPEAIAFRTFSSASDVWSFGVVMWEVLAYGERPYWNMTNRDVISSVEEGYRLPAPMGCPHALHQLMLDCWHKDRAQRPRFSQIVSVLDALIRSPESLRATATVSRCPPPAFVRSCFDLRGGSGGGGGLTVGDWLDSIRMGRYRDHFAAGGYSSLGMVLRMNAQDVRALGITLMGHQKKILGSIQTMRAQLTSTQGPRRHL
Compound,test,conditions,endpoint,value
O=C(Nc1cnn(-c2csc(C(=O)NC3COC3)c2)c1)Nc1ccccc1Cl,"enzyme activity, inhibitor",5 µM,remaining activity,103%
C[C@H](NC(=O)c1cnc2n1[C@](C)(Cc1ccc(C#N)cc1)C(=O)N2c1cc(Cl)c(F)c(Cl)c1)C(=O)NC1(c2ccccn2)CC1,"cell-free assay, competition with immobilised ligand",1 µM,remaining binding,100%
N#CCCc1ccc2c(c1)-c1[nH]c3ccc([N+](=O)[O-])cc3c1CC(=O)N2,cell-free assay,0.5 µM,remaining signal,105%
Cc1ccc(C(=O)NCc2ccsc2)cc1C#Cc1cn(C(C)C)c2ncnc(N)c12,"enzyme activity, inhibitor",1 µM,activity vs control,6%
CCN(CC)c1ccc(C2=NNC(=O)CC2C)cc1[N+](=O)[O-] (stereo not drawn),"enzyme activity, inhibitor",10 µM,remaining activity,115%
CNC(=O)c1ccc(Nc2ncc(C(F)(F)F)c(NCc3nccnc3N(C)S(C)(=O)=O)n2)cc1,"cell-free assay, competition with immobilised ligand",0.1 µM,remaining binding,87%
COc1cc(-c2cc(-c3ccc(N4CCNCC4)cc3)cnc2C)cc(OC)c1OC,"enzyme activity, inhibitor",1 µM,inhibition,10%
CCCOc1ccc([C@H]2[C@H](C(=O)O)[C@@H](c3ccc4c(c3)OCO4)CN2CC(=O)Nc2c(CC)cccc2CC)cc1,"cell-free assay, competition with immobilised ligand",1 µM,remaining binding,98%
CCN(CC)CCNC(=O)c1c(C)[nH]c(/C=C2\C(=O)Nc3ccc(F)cc32)c1C,cell-free assay,0.5 µM,remaining signal,92.1%
Cc1cnc(NC2CCOCC2)nc1-n1cnc(C(=O)NC(CN)c2cc(F)cc(Cl)c2)c1 (stereo not drawn),"enzyme activity, inhibitor, radiometric",1 µM,remaining activity,95%
Cc1ccc(Nc2nccc(N(C)c3ccc4c(C)n(C)nc4c3)n2)cc1S(N)(=O)=O,"enzyme activity, inhibitor",0.3 µM,inhibition,17%
O=C(NCCCC1CCCCC1)c1ccc(CNC(=O)c2cnn(-c3ccccc3)c2C(F)(F)F)cc1,"cell-free assay, competition with immobilised ligand",0.1 µM,remaining binding,95%
CCCOc1ccc(OC)c(F)c1C(=O)c1ccc(C(=O)N[C@@H]2CNC[C@H]2NC(=O)c2ccc3[nH]ncc3c2)cc1,"enzyme activity, inhibitor",10 µM,remaining activity,95%
CO[C@H]1CC[C@H](CNc2ccc(S(=O)(=O)NC(=O)c3ccc(N4CCN(CC5=C(c6ccc(Cl)cc6)CC(C)(C)CC5)CC4)cc3Oc3cnc4[nH]ccc4c3)cc2[N+](=O)[O-])CC1,"cell-free assay, competition with immobilised ligand",1 µM,remaining binding,84%
CC(C)(O)[C@H]1CC[C@H](Nc2ccc3ncc(-c4cccc(C(F)(F)F)c4)n3n2)CC1,"enzyme activity, inhibitor",1 µM,remaining activity,84.3%
C[C@@]1(Cc2ccc(C#N)cc2)C(=O)N(c2cc(Cl)cc(Cl)c2)c2ncc(C(=O)NC3(c4nc(C5CCC5)no4)CC3)n21,"cell-free assay, competition with immobilised ligand",1 µM,remaining binding,100%
CNC(=O)c1cc(Oc2ccc(NC(=O)Nc3ccc(Cl)c(C(F)(F)F)c3)cc2)ccn1,"enzyme activity, inhibitor",10 µM,inhibition,89%
COc1cc2ncnc(Nc3ccc(Oc4ccccc4)c(C)c3C)c2cc1OC,"enzyme activity, inhibitor",1 µM,inhibition,6%
Cc1cc(NC(=O)c2cccc3cc(-c4cccc5[nH]nc(N)c45)ccc23)ccc1F,"enzyme activity, inhibitor",0.1 µM,activity vs control,97%
CC(C)(C)c1nc2c(s1)c1nc(N)ncc1c1ccc(NS(=O)(=O)c3c(F)cccc3F)c(F)c12,"enzyme activity, inhibitor, radiometric",1 µM,remaining activity,95%
Cc1ccc(NC(=O)c2ccc(C)c(C(F)(F)F)c2)cc1C#Cc1nn(C2CCC(O)CC2)c2ncnc(N)c12 (stereo not drawn),cell-free assay,10 µM,remaining signal,2%
